The source made the active and inactive calls. The calls are words filed in the database; no cut-off is given here.
Tests used:
[1] = system: Mus musculus; assay: In vivo antagonist activity at D2 receptor in ip dosed Swiss albino mouse assessed as inhibition of apomorphine-induced climbing behaviour administered 10 mins prior to apomophine injection measured after 20 mins; assay type: functional
Summary of the method: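 Male Swiss albino mice, 5-6 per dose, in metal-bar cages. Compound i.p. was followed 10 min later by apomorphine 3 mg/kg i.p. Climbing time (2–4 paws on the wall) was measured for 2 min starting 20 min after apomorphine. ID50 is the dose inhibiting climbing by 50%.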

[2] = system: Mus musculus; assay: Anti-depressant like activity in Swiss albino mouse assessed as shortening of immobility time at 2.5 mg/kg, ip by forced swim test; assay type: functional
Summary of the method: (§1)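 Forced swim test in male Swiss albino mice, 7-9 per dose. Compound was given i.p. in 1% Tween 80 at 10 ml/kg, 60 min pretest. Mice swam for 6 min in a cylinder with 6 cm of water at 23-25 °C. Immobility was scored over the last 4 min. Analysis was one-way ANOVA with Bonferroni.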

[3] = system: Rattus norvegicus; assay: Induction of lower lip retraction in Wistar rat at 5 to 40 mg/kg, ip; assay type: functional, organism-based
[4] = system: Mus musculus; assay: Toxicity in ip dosed spontaneous locomotor activity CD-1 mouse model assessed as dose required to cause sedation; assay type: organism-based; conditions: in vivo
Summary of the method: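 CD-1 mice, 8-10 per dose, with compound given i.p. in 1% Tween 80 suspension 60 min before testing. After 30 min habituation in individual cages, ambulation (channel crossings) was counted over 1 h, recorded every 5 min. Mean ± SEM, one-way ANOVA with Bonferroni test.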

[5] = system: Rattus norvegicus; assay: Inhibition of 8-OH-DPAT-induced lower lip retraction in Wistar rat at 5 to 40 mg/kg, ip administered 45 mins before 8-OH-DPAT administration; assay type: functional, organism-based
Summary of the method: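 Wistar rats, 5-6 per dose, given compound i.p. (1% Tween 80 suspension) 45 min before 8-OH-DPAT (1 mg/kg). Lower lip retraction was scored 15, 30 and 45 min after 8-OH-DPAT on a 0/0.5/1 scale (incisor visibility), giving a maximum total of 3. Mean ± SEM, ANOVA with Bonferroni test.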

[6] = system: Mus musculus; assay: Anti-depressant like activity in Swiss albino mouse assessed as shortening of immobility time at 5 mg/kg, ip by forced swim test; assay type: functional; summary of the method: as §1
[7] = system: Mus musculus; assay: In vivo partial agonist activity at 5HT1A receptor in CD-1 mouse assessed as change in body temperature at 10 mg/kg, ip measured after 30 mins (reference value: -0.1 degC); assay type: functional, organism-based
Summary of the method: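 Male CD-1 mice, 7-9 per dose, dosed i.p. Rectal temperature was recorded at 30, 60, 90 and 120 min. Results are the change from basal temperature taken at the start of the experiment.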

[8] = system: Mus musculus; assay: In vivo partial agonist activity at 5HT1A receptor in CD-1 mouse assessed as change in body temperature at 10 mg/kg, ip administered 15 mins after 5HT1A receptor antagonist WAY100635 injection measured after 30 mins (reference value: -0.1 degC); assay type: functional, organism-based
Summary of the method: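 Male CD-1 mice, 7-9 per dose. WAY 100635 (0.3 mg/kg) was given 15 min before the compound i.p. Rectal temperature was recorded 30 and 60 min after the compound, as the change from basal temperature.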

[9] = system: Mus musculus; assay: Toxicity in Swiss albino mouse assessed as stimulation of spontaneous locomotor activity at 2.5 to 5 mg/kg, ip measured during 2-6 mins session; assay type: organism-based; conditions: in vivo
Summary of the method: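 Male Swiss albino mice, 8-10 per dose, received compound i.p. 60 min before testing. Each mouse was placed individually in a cage on an infrared activity monitor. Channel crossings (ambulation) were counted from 2 to 6 min, matching the forced swim test observation window.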

[10] = system: Mus musculus; assay: In vivo partial agonist activity at 5HT1A receptor in CD-1 mouse assessed as change in body temperature at 5 mg/kg, ip measured after 60 mins (reference value: -0.1 degC); assay type: functional, organism-based
Summary of the method: (§2)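 Male CD-1 mice, 7-9 per dose, compound suspended in 1% aqueous Tween 80 and given i.p. at 10 ml/kg. Rectal temperature was taken by thermometer 30, 60, 90 and 120 min after dosing. Change (Δt) is expressed against basal temperature measured at the start. Mean ± SEM, one-way ANOVA with Bonferroni test.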

[11] = system: Mus musculus; assay: Antipsychotic activity in CD-1 mouse assessed as inhibition of D-amphetamine-induced hyperlocomotor activity at 0.156 to 0.625 mg/kg, ip; assay type: functional, organism-based
Summary of the method: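 Male CD-1 mice, 8-10 per dose. d-Amphetamine was given s.c. 30 min pretest; test compound i.p. 60 min pretest in 1% Tween 80. After 30 min habituation in the activity monitor, ambulation crossings were counted for 1 h, recorded every 5 min.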

[12] = system: Mus musculus; assay: In vivo partial agonist activity at 5HT1A receptor in CD-1 mouse assessed as change in body temperature at 10 mg/kg, ip measured after 60 mins (reference value: -0.1 degC); assay type: functional, organism-based; summary of the method: as §2
[13] = species on record: Mus musculus; assay: Ratio of MED for catalepsy in CD-1 mouse to ED50 for antipsychotic activity in CD-1 mouse
[14] = system: Mus musculus; assay: Antianxiety-like activity in Swiss albino mouse assessed as number of punished crossings at 0.312 to 5 mg/kg, ip by four-plate test; assay type: functional, organism-based
Summary of the method: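 Four-plate test in male Swiss albino mice, 8-10 per dose, dosed i.p. in Tween 80 vehicle. After 15-s habituation, a 0.8 mA, 0.5 s foot shock was given at each plate crossing, with a 3 s shock-free interval. Punished crossings were counted over a 1-min session.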

[15] = system: Mus musculus; assay: In vivo partial agonist activity at 5HT1A receptor in CD-1 mouse assessed as change in body temperature at 10 mg/kg, ip measured after 90 mins (reference value: -0.1 degC); assay type: functional, organism-based; summary of the method: as §2

In the case of `COc1ccccc1N1CCN(CCCCN2C(=O)NC3(CCCc4ccccc43)C2=O)CC1` (stereo not given), the ED50 [1] is reported as 37.9 mg/kg, the inhibition in vivo at 2.5 mg/kg [2] is reported as 37% and the Activity [3] is reported as “inactive”. The Activity [4] was 2.5 mg/kg, the inhibition [5] was “Active” and the inhibition in vivo at 5 mg/kg [6] was 45%. For the same compound, the deltaT [7] was -1.9 °C, the deltaT [8] was -1.1 °C and the Activity [9] was “Non-toxic”. For the same compound, the deltaT [10] was -0.7 °C, the inhibition [11] was “Active” and the deltaT [12] was -1.3 °C. For the same compound, the Ratio [13] was 50, the Activity [14] was “inactive” and the deltaT [15] was -1.3 °C.
